Hits are enriched below; roughly 1.5% of the tested compounds scored in any of these assays.
PPC-1+TRAIL kill – kills PPC-1 cancer cells in the presence of TRAIL. PPC-1 cells + TRAIL, ATPLite viability luminescence. cell killing (% activity), % at 4 µM or 5 µM. actives 0.41% (n = 220,000). AID 1443;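 active means cell killing above 50% in the first pass at 4 µM, then a duplicate retest at 5 µM averaging 50% or more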;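 further: plate controls were cells with TRAIL plus DMSO for no effect and medium-only wells lacking cells for full effect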
TRAIL sens C8 – caspase-8 TRAIL sensitization; NB7+C8 cells + TRAIL, ATPlite viability luminescence; actives 1% (n = 360,000); inhibition (viability loss, TRAIL sensitization), % at 10 µM;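 active means compounds causing at least 50% loss of cell viability in the single-dose screen, relative to plate controls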
FLuc act counter – affects firefly luciferase, flagging false hits in luciferase stimulation screens | 200,000 tested, under 10 active | activation factor at 10 µM | AID 1027 | P08659 | ATPlite luciferase biochemical, luminescence, 10 min; 0 = ATP-free wells, 1 = DMSO control;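 active means luciferase activation factor, scaled between plate controls, of at least 2 with compound at 10 µM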
Target sequence (P08659 whole entry, looked up): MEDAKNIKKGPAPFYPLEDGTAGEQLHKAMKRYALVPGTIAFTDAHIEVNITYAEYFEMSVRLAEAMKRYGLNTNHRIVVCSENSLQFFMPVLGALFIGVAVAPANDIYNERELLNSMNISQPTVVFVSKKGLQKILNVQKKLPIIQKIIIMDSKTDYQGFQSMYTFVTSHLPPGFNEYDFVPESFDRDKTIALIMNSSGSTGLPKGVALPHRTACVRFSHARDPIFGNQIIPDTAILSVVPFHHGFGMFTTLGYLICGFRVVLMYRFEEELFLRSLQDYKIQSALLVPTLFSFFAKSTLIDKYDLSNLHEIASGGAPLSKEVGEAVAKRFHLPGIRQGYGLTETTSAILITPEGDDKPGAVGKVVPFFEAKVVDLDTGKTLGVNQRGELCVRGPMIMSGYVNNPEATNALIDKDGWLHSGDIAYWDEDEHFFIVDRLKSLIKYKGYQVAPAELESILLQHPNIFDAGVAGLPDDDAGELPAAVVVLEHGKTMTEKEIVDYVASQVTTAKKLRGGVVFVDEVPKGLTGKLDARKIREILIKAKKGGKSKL
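Assay system: Luciferase/luciferin detection reagent, cell-free biochemical luciferase assay / Also added: ATP substrate / Schedule: 10 min at ambient temperature / Measured by: luminescence measurement of luciferase light output / Benchmarks: low control with PBS replacing ATP, high control enzyme plus ATP without compound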
FLuc inhib CS – Photinus pyralis luciferase inhibition counter-screen. actives 1.5% (n = 200,000). AID 1006. inhibition, % at 10 µM. P08659. ATPLite firefly luciferase biochemical luminescence, 10 min;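 active means inhibition above about 50% when tested at 10 µM, limit read from the data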
The depositor's hits bear a star; x = no result shown.

SMILES	PPC-1+TRAIL kill	TRAIL sens C8	FLuc act counter	FLuc inhib CS
Cc1ccc(Nc2ccccc2)cc1	13.9	-2.9	1	-2.8
CC(=O)NS(=O)(=O)c1ccc(NC(=O)CN2C(=O)C3C4C=CC(C4)C3C2=O)cc1 (configuration not stated)	19.1	-1.1	1	3.0
Cc1ccc(-c2cc(C(=O)NC3=NCCS3)c3ccccc3n2)cc1C	24.7	46.6	0.3	65.1*
CCc1cc2c(=O)c(-c3cnn(-c4ccccc4)c3)c(C)oc2cc1OCC(=O)Nc1ccc(F)c(F)c1	15.4	51.8*	1.1	-6.6
O=C(N/N=C1\CCc2ccccc21)c1ccccc1O	53.7*	62.7*	0.1	89.5*
Fc1cccc(C2NN=C(c3ccccc3)S2)c1 (configuration not stated)	27.3	55.0*	0.3	67.4*
Cc1c(C(=O)NC2CC(=O)N(c3ccc4c(c3)OCCO4)C2)cccc1[N+](=O)[O-] (configuration not stated)	x	-15.4	x	x
N/C(=N\OC(=O)CC1CCCCC1)c1cccnc1	41.2	16.7	0.4	64.6*
Cc1ccc(C)c(-c2csc(NC(=O)c3cnccn3)n2)c1	x	4.4	1.1	-5.3
O=C1C=C(O)c2cccc(O)c2C1=O	17.9	-5.6	x	x
COc1ccc(NC(=O)c2cccc(OS(=O)(=O)N(C)C)c2)cc1	45.5	44.0	0.5	53.6*
Cc1ccc(C(=O)O/N=C(\N)c2cccc([N+](=O)[O-])c2)cc1	20.5	56.0*	0	96.3*
Cc1cc(C)c(S(=O)(=O)/N=C2\C=C(NS(=O)(=O)c3ccccc3)C(=O)c3ccccc32)c(C)c1	x	-2.4	x	x
c1cc2c(c(CC3CO3)c1CC1CO1)OCCOCCOCCOCCO2 (configuration not stated)	x	-7.5	x	x
CC1(C)C(=O)Nc2ccccc2N1C(=O)COC(=O)c1ccc(NC(N)=O)cc1	x	4.6	x	x
CCN(CC)c1ccc(/C=N/N2CCOCC2)cc1	32.8	4.7	0.5	51.5*
CCc1ccc(/C=N/NC(=O)c2c[nH]c3ccccc23)s1	18.9	54.5*	0.8	24.5
O=c1[nH]c([N+](=O)[O-])nn1C(c1ccccc1)c1ccccc1	x	5.7	x	x
Cc1ccc2nc(-c3ccc4c(c3)OCCO4)cc(C(=O)O)c2c1	34.2	42.1	0.3	74.2*
CCOC(=O)N1CCN(C(=O)COC(=O)c2ccc(S(=O)(=O)N(CC)CC)cc2)CC1	x	-2.0	x	x
CC(C)(C)c1ccc(O)c(O)c1	x	-18.6	x	x
COc1cc2sc(NC(=O)c3ccco3)nc2cc1Cl	x	14.5	x	x
Cc1ccc(NC(=O)c2nc(S(=O)(=O)Cc3ccccc3C)ncc2Cl)cc1C	x	57.7*	x	x
CCCCC(=O)Nc1cc(C)c(NC(=O)c2ccco2)cn1	x	-18.4	x	x
N/C(=N\OC(=O)CCC1CCCC1)c1cccnc1	-3.5	2.7	0.3	73.8*
SMILES	PPC-1+TRAIL kill	TRAIL sens C8	FLuc act counter	FLuc inhib CS
COc1ccc(N/C=C/C(=O)c2ccc3c(c2)OCO3)cc1OC	-6.5	25.4	0.4	59.6*
O=C(c1cccc(Cl)c1)N1CCC2CC1c1cc(N3CCOCC3)ccc12 (configuration not stated)	x	-7.4	x	x
CN1/C(=C/C(=O)c2cccs2)Sc2ccccc21	45.6	56.6*	0.2	77.3*
CCOC(=O)c1ccc(NC(=O)c2nc(S(=O)(=O)Cc3ccccc3)ncc2Cl)cc1	x	78.3*	x	x
Cc1ccc(NC(=O)CSc2ccc(-c3ccc4c(c3)OCO4)nn2)cc1F	29.4	55.0*	0.9	7.1
CC(=O)OC1CC2(C)C(CCC2(O)C(C)=O)C2CCC3C(Cl)C(=O)CCC3(C)C12 (configuration not stated)	x	-10.9	x	x
C[C@H](CO)N1C[C@H](C)[C@H](CN(C)C(=O)NC2CCCCC2)Oc2ncc(Br)cc2C1=O	x	0.0	x	x
Cc1ccc2sc(NNC(=O)c3cc(=O)c4ccccc4o3)nc2c1C	10.8	-17.5	0.8	15.2
CCCCCCN1C[C@H](O)[C@@H](n2cc(-c3ccc(F)cc3)nn2)C[C@@H]1c1ccc(C)cc1	x	-6.4	x	x
CC(=O)NC(c1ccccc1)c1nc(-c2ccc(C)c(C)c2)cs1 (configuration not stated)	x	-10.2	x	x
CC(=O)Nc1ccc2nc(-c3cccs3)[nH]c2c1	25.4	24.2	0.5	51.6*
CC(=O)C1=C(S(=O)(=O)c2ccc(C)cc2)CS(=O)(=O)C1	17.4	-3.9	1	-1.0
CCCCCCCNC(=O)C1(CC2CC(c3cccc(Br)c3)=NO2)CCNCC1 (configuration not stated)	x	86.9*	x	x
CCN(CC)c1ccc(C=Nc2ccccc2C)c(O)c1	16.0	24.2	0.5	53.4*
Cc1ccc(S(=O)(=O)CCc2nc3ccccc3[nH]2)cc1C	-2.0	-4.3	1	-3.7
Cc1ccc(NC2=Nc3ccccc3CS2)cc1	46.3	55.1*	0.3	68.7*
COc1ccc2nc(NC(=O)c3ccco3)sc2c1	x	66.8*	x	x
Cc1ccc(N2C(=O)C(Cl)=C(N3CCCCCC3)C2=O)c(C)c1	x	-12.7	x	x
Cc1cccc(C(=O)OCC(=O)Nc2c(C)n(C)n(-c3ccccc3)c2=O)c1	x	-5.9	x	x
CCCCCCCNC(=O)C1(CC2CC(c3ccc(Cl)cc3)=NO2)CCNCC1 (configuration not stated)	x	71.5*	x	x
CCOc1ccc(C(=O)Nc2cccc(C(=O)O)c2)cc1Cl	25.6	48.8	0.2	79.1*
Cc1cc(/C=C(/C#N)c2nc3ccccc3[nH]2)c(C)n1-c1cccc([N+](=O)[O-])c1	6.1	17.8	0.9	9.0
COc1ccc(C2C(C(=O)N3CCN(c4ccccc4F)CC3)c3ccccc3C(=O)N2C)cc1 (configuration not stated)	4.8	66.9*	1.1	-6.7
COc1ccc(C2NC(=O)CS2)cc1OC (configuration not stated)	-3.1	-7.3	1.1	-12.0
N#C/C(=C\c1ccccn1)c1nc2ccccc2s1	18.6	-0.5	0.3	68.3*
SMILES	PPC-1+TRAIL kill	TRAIL sens C8	FLuc act counter	FLuc inhib CS
Cc1ccc(C=C2C(=O)c3ccccc3C2=O)s1	-1.3	-9.8	0.3	74.6*
COC(=O)c1sc(NC(=O)c2ccc(C)o2)nc1C	33.5	40.1	0.5	52.1*
CCOC(=O)c1sc(NC(=O)Nc2ccc(F)cc2)nc1C	41.9	51.2*	0.4	59.0*
Cc1cc(C(=O)COC(=O)c2ccc3c(c2)OCO3)c(C)n1CC1CCCO1 (configuration not stated)	32.2	0.8	0.3	67.1*
CCCN1CCN(C(=O)Cn2cnc3ccc(S(=O)(=O)N4CCC(C)CC4)cc3c2=O)CC1	9.1	-12.1	1	-0.8
O=C1/C(=C\c2ccccc2)CCC/C1=C/c1ccccc1	x	15.7	x	x
CC(=O)N1CCc2cc(S(=O)(=O)NC(Cc3ccccc3)C(=O)O)ccc21 (configuration not stated)	x	-16.2	x	x
O=S(=O)(Nc1ccc(N=Nc2ccc(O)c3ccccc23)cc1)c1ccccc1	18.1	-2.8	1	0.4
O=C1/C(=C\c2ccccc2)CN(C(=O)CCN2CCCCC2)C/C1=C/c1ccccc1	x	91.4*	x	x
COc1ccc(N=C(C)C2=C(O)CSC2=O)cc1	22.0	-7.3	1	-0.2
Cc1cccc(-c2cc3nc(-c4ccccc4)cc(=O)n3[nH]2)c1	x	43.8*	x	x
CCN1CCN(C(=O)CN(CC)S(=O)(=O)c2ccc(F)cc2)CC1	x	-10.2	x	x
O=C(COc1ccccc1)NCC(=O)Nc1ccncc1	x	-4.1	x	x
COC(=O)[C@]12CCCCC=C1N(Cc1ccco1)C(=O)[C@H](CC(=O)NCc1cccs1)C2	x	-3.8	x	x
O=C(COC(=O)C1CCN(c2ccc(C(F)(F)F)cn2)CC1)c1ccccc1	x	6.0	x	x
CCc1ccc(C(=O)CN2CCSC2=N)cc1	39.3	49.0	0.4	63.2*
COc1ccc(CS(=O)(=O)/C(Cl)=C(/Cl)C(=O)Nc2ccc(OC)nc2)cc1	16.1	89.5*	1	-4.1

Compound activity (PubChem BioAssay)
